The source of these data is paper PMC10173165 (Journal of Advanced Research, 2022).

Data set [1] relates to NCI-N87 xenograft. Put plainly: NCI-N87 tumor xenograft with IHC. Format: in vivo, athymic nude mice. The gist of the method: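 Female athymic nude mice (5 weeks old) received 5 × 10^6 NCI-N87 cells s.c. in PBS into the right flank and were randomised at 90–100 mm3 (n = 5/group). Dosing was 4 mg/kg i.v. in DMAC/Tween80/saline (5:10:85), six times at 3-day intervals. Caliper volume (L × W2)/2 was followed to day 28. Paraffin tumour sections were stained for HER2 and Ki-67 (DAB), with IHC score = intensity × fraction (0–300) over 10 fields per sample.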

The nature of data set [2]: Intravenous and oral pharmacokinetic profile. The data set is classed as in vivo, ICR mice. The settings on record: male, ICR, mouse, plasma.
Data set [3] in a line: Genotoxicity safety assessment.
Data set [4] addresses T1, (His)6-MED23_391–582 / FITC-ELF3_129–145 (Homo sapiens, UniProt Q9ULK4).
T1 sequence (Q9ULK4 391-582): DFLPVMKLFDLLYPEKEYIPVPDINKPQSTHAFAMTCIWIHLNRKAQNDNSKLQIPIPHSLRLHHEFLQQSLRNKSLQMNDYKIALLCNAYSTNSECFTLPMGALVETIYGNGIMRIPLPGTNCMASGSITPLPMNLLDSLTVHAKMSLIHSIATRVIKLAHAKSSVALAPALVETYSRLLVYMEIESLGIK
Put plainly: Fluorescence polarization assay. The settings on record: negative control. The data set is classed as binding.

Data set [5] concerns the target T2, (His)6-MED23_(391–582) (human, UniProt Q9ULK4 391-582).
T2 sequence: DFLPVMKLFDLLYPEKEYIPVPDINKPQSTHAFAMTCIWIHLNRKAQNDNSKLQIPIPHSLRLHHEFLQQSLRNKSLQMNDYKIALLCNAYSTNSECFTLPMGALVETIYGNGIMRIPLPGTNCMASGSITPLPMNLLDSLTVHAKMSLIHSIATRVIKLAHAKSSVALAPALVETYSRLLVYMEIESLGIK
Nature of the data set: fluorescence polarisation. A general note: Fluorescence polarisation rises when a labelled molecule tumbles more slowly, as on binding a larger partner.

The target of data set [6] is T3, Nluc-ELF3^WT (human, UniProt P78545-1 1-371).
T3 sequence: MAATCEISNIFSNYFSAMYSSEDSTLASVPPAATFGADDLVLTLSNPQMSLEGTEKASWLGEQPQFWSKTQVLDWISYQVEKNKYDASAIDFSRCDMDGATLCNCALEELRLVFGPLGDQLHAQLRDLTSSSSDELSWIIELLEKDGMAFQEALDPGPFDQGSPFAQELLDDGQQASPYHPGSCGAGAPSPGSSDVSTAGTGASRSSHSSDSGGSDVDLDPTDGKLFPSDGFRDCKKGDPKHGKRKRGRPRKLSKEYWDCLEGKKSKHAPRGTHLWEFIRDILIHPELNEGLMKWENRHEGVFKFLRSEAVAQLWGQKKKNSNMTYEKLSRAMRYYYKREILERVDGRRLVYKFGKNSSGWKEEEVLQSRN
Put plainly: split reporter.

[7] abbreviates: 4 mg/kg IV, compared to untreated control.

Ends that are not written are not given here.

As usually defined, the half-life is the time in which the quantity being followed falls by half. A higher half-life goes with slow decline. In general, bioavailability refers to the share of a dose that reaches the circulation, judged against a reference dose that is usually intravenous. A high value points to good availability.

As to `CC(=O)N1N=C(c2cccc(O)c2)CC1c1ccc(Cl)cc1` (stereo not drawn) [Compound 15], in data set [1] (4 mg/kg IV every 3 days), the Tumor growth result is listed as “significant tumor growth retardation”. In addition, in data set [1] (setting [7]), the “Decrease in proliferation marker Ki67 (IHC)” value was 4.5 fold and the “Reduction of HER2 level in the tumor (IHC)” value is given as 1.8 fold. This molecule also had a half-life in data set [2] (iv) of 9.74 ± 2.76 h. Further, in data set [2] (po), the bioavailability turned out to be 25.1% and the half-life is 10.9 ± 11 h. Besides, in data set [3], the Genotoxicity result is on record as “no association of genotoxicity”.

As for `COc1ccc(C2CC(c3ccccc3O)=NN2C(C)=O)c2ccccc12` (stereo not drawn) [Compound 18], the “Change of FP signal” value in data set [4] is “made no such changes”.

Consider TSSSSDELSWIIELLEK (also: FITC label, position not given here) [FITC-labeled ELF3_(129–145) peptide], for which the binding result in data set [5] is “binds”.

B1: Cluc-MED23_(391-582)^WT (domain or fragment)
chain: DFLPVMKLFDLLYPEKEYIPVPDINKPQSTHAFAMTCIWIHLNRKAQNDNSKLQIPIPHSLRLHHEFLQQSLRNKSLQMNDYKIALLCNAYSTNSECFTLPMGALVETIYGNGIMRIPLPGTNCMASGSITPLPMNLLDSLTVHAKMSLIHSIATRVIKLAHAKSSVALAPALVETYSRLLVYMEIESLGIK
Consider B1, for which the “fold change of luciferase activity relative to control” value in data set [6] is 5.2 fold.

B2: Cluc-MED23_(391-582)^K397A (domain or fragment)
chain: DFLPVMALFDLLYPEKEYIPVPDINKPQSTHAFAMTCIWIHLNRKAQNDNSKLQIPIPHSLRLHHEFLQQSLRNKSLQMNDYKIALLCNAYSTNSECFTLPMGALVETIYGNGIMRIPLPGTNCMASGSITPLPMNLLDSLTVHAKMSLIHSIATRVIKLAHAKSSVALAPALVETYSRLLVYMEIESLGIK
On to B2, for which the “fold change of luciferase activity relative to control” value in data set [6] came to 4.8 fold.

B3: Cluc-MED23_(391-462) (domain or fragment)
chain: DFLPVMKLFDLLYPEKEYIPVPDINKPQSTHAFAMTCIWIHLNRKAQNDNSKLQIPIPHSLRLHHEFLQQSL
For B3, the “fold change of luciferase activity vs control” value in data set [6] turned out to be 6 fold.
